Measured values taken from ChEMBL document CHEMBL4339218, “Discovering New Casein Kinase 1d Inhibitors with an Innovative Molecular Dynamics Enabled Virtual Screening Workflow” (ACS Med Chem Lett, 2019).
pIC50: −log10 of the molar value.

Columns and labels:
[1] = biological target: T1, Casein kinase I isoform delta (Homo sapiens, UniProt P48730); test: Inhibition of CSNK1D (unknown origin) at 1 uM using CSNK1D/Ser/Thr 11 peptide incubated for 1 hr by FRET based Z'-LYTE assay relative to untreated control
Method in brief: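 Single-point test at 1 μM ligand, in duplicate, reported as mean ± SD. Coupled-enzyme FRET readout in which a development protease cleaves only nonphosphorylated peptide. Development reagent B (1:16) then added. Coumarin/fluorescein emission ratio read after 400 nm excitation.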
Target sequence in this assay (P48730 whole entry, looked up, canonical isoform): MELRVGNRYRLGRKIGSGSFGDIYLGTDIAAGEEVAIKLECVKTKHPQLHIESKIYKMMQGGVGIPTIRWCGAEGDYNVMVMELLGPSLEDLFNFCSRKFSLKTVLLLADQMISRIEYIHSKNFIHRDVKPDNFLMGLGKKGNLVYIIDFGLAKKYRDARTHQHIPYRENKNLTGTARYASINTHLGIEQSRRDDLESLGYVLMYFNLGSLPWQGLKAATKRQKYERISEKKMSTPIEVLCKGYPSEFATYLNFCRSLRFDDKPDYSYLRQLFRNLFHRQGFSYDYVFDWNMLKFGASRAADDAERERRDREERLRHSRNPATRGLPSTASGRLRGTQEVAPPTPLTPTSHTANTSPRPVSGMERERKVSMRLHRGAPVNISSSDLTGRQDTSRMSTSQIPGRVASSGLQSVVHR

[2] = biological target: T1, Casein kinase I isoform delta; test: Inhibition of CSNK1D (unknown origin) using CSNK1D/Ser/Thr 11 peptide incubated for 1 hr by FRET based Z'-LYTE assay
Method in brief: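 Full dose–response curve used for IC50. Duplicates, averaged with SD. Protease development reagent B (1:16) then added. Phosphorylation taken from the donor coumarin/acceptor fluorescein emission ratio at 400 nm excitation.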
Target sequence in this assay (P48730 whole entry, canonical isoform): as the sequence (P48730 whole entry, looked up, canonical isoform) above

| SMILES | inhibition [1] | pIC50 [2] |
| --- | --- | --- |
| Fc1ccc(-c2n[nH]c3ccc(-c4n[nH]c(CN5CCCC5)n4)cc23)cc1 | 53% | 6.07 |
| CN(C)Cc1n[nH]c(-c2ccc3[nH]nc(-c4cccc(C(=O)Nc5ccc(F)cc5)c4)c3c2)n1 | 99% | 6.87 |
| O=C1CCCN1Cc1nnc(-c2ccc3[nH]nc(-c4ccc(F)cc4)c3c2)[nH]1 | 25% |  |
| C[C@@H](NC(=O)c1ccc2[nH]nc(-c3cccc(NS(C)(=O)=O)c3)c2c1)c1ccccc1 | 66% | 5.99 |
| CNC(=O)c1ccc2[nH]nc(-c3cccc(C(=O)Nc4cc(-c5ccccn5)n[nH]4)c3)c2c1 | 57% |  |

Continued, values first:

| inhibition [1] | pIC50 [2] | SMILES |
| --- | --- | --- |
| 80% | 6.45 | CNC(=O)c1ccc2[nH]nc(-c3cccc(C(=O)NCc4cccc5ccccc45)c3)c2c1 |
| 92% |  | CNC(=O)c1ccc2[nH]nc(-c3cccc(C(=O)NCc4cnc(C)nc4N)c3)c2c1 |
